Only a selection was taken, and hits are over-represented in it overall.
CHOP inh – inhibitors of CHOP promoter induction, primary screen, cell-based, unfolded protein response, luciferase reporter; CHO-K1 CHOP-promoter luciferase, tunicamycin-induced, 15-18 h; inhibition, % at 10 µM; 220,000 tested, 3.8% active;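 active means compounds that reduced the stress-induced luciferase reporter signal by more than about 70% of percent inhibition, limit read from the data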;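 further: 0% = tunicamycin plus vehicle and 100% = wells without tunicamycin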
XBP1 UPR activ – activators of adaptive XBP1 UPR arm, primary screen, cell-based, CHO-XBP1 luciferase reporter, luminescence, uHTS. IRE1-XBP1 UPR activation; percent of tunicamycin response, DMSO as zero. activation, % at 20 µM. 330,000 tested, 0.33% active;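 active means versus positive control, 20 µM dose yields 30% or more activation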;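 further: 100% = tunicamycin at 10 µg/mL and 0% = DMSO only wells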
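Material – CHO cell line with stable XBP1 luciferase reporter · Buffer or medium – F12 plus 10% FBS · Compound – single point, 20 µM final compound, 1% DMSO · Schedule – 16-18 h cell attachment at 37 °C, then 6 h compound exposure · Signal – Steady-Glo luminescence read · Benchmarks – high control tunicamycin 10 µg/mL final, low control DMSO vehicle only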
UPR CHOP act – activators of apoptotic CHOP UPR arm, primary screen, cell-based, CHO-CHOP luciferase reporter, luminescence, uHTS. UPR activation; percent of tunicamycin response over DMSO baseline. activation, % at 10 µM. 330,000 tested, 0.34% active. AID 449763, 2010;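 active means at 10 µM dose, activation of 40% or more, normalized to positive control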;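 further: 100% = tunicamycin at 10 µg/mL and 0% = DMSO alone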
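measured by = luciferase luminescence | assay system = CHO-CHOP cells, stable luciferase reporter of PERK-eIF2a-CHOP signalling | amount = 500 reporter cells seeded per well | timing = 6 h compound exposure at 37 °C after overnight seeding | controls = positive tunicamycin 10 µg/mL, negative DMSO alone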
A1 inh – caspase 3/7 activation in MEF A1-2A-BIM cells, primary screen, A1 inhibitor project, cell-based, luminescence, HTS | Caspase-Glo 3/7 luminescence, 3 h; percent of clofoctol response, vehicle zero | caspase activation, % (concentration not given with the values) | 330,000 tested, 0.066% active;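 active means over half of replicate activation scores above 10%, or exactly half above 10 with the replicate mean above 10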
* marks the source's active call; other numbers are inactive results.

Cc1ccc(NC(=O)c2ccccc2OCc2c(C)noc2C)cc1S(=O)(=O)N(C)C was read as XBP1 UPR activ -0.5, UPR CHOP act 2.0 and A1 inh 1.1.
`CC(/C=N/n1c(-c2ccc(Cl)cc2)n[nH]c1=S)=C\c1ccco1` gave CHOP inh 95.5*, XBP1 UPR activ 2.0, UPR CHOP act -0.3 and A1 inh -0.2.
Screening Cc1[nH]c2ccccc2c1C(O)CN1CCN(c2cccc(C(F)(F)F)c2)CC1 (stereo not drawn) returned CHOP inh 74.3*, XBP1 UPR activ -3.7, UPR CHOP act 0.2 and A1 inh 0.8.
O=C1N(Cc2ccc(F)cc2Cl)c2ccccc2C12OCCCO2 was read as CHOP inh 79.7*, XBP1 UPR activ 7.9, UPR CHOP act 0.9 and A1 inh -3.4.
`CCS(=O)(=O)c1ncc(Cl)c(C(=O)Nc2ccc(S(=O)(=O)N3CCCC(C)C3)cc2)n1` (stereo not drawn) gave XBP1 UPR activ -10.5, UPR CHOP act -11.2 and A1 inh 49.1*.
`COc1ccc(CC(=O)NCC(=O)NCc2cc(=O)n(C)c(=O)n2C)cc1` gave XBP1 UPR activ 1.4, UPR CHOP act -1.5 and A1 inh 0.1.
For O=C(CSc1nnnn1-c1ccccc1)Nc1ccc(N2CCOCC2)c(Cl)c1 the results were CHOP inh 33.6, XBP1 UPR activ -2.0, UPR CHOP act -2.7 and A1 inh 0.1.
For CC(C)(C)c1cc(=O)n(-c2ccccc2)[nH]1 the results were CHOP inh 70.0* and A1 inh 0.3.
Cc1ccccc1C(=O)Nc1ccc(O)c2c(=O)cc(-c3ccccc3Cl)oc12 was read as CHOP inh 8.8, XBP1 UPR activ -1.1, UPR CHOP act 1.7 and A1 inh -0.4.
For NC(=O)c1ccc(N2CCN(c3ncc(C(F)(F)F)cc3Cl)CC2)cc1 the results were CHOP inh 10.4, XBP1 UPR activ 0.2, UPR CHOP act 0.1 and A1 inh 1.1.
Screening CC(C)(C)c1ccc(N2C(=O)CC(c3ccccc3)C2=O)cc1 (stereo not drawn) returned A1 inh -1.3.
Screening O=C(C#Cc1ccccc1)c1ccc([N+](=O)[O-])cc1 returned CHOP inh 110.8*, XBP1 UPR activ -1.8 and UPR CHOP act 30.5.
Cc1nn(Cc2ccc(F)cc2)c(C)c1NC(=O)c1noc2c1CCCCC2 was read as CHOP inh 21.4, XBP1 UPR activ 0.1, UPR CHOP act 0.1 and A1 inh 0.5.
Cc1cc(S(=O)(=O)NC(C)C)ccc1OCC(=O)NCc1ccccc1 was read as CHOP inh 17.9, XBP1 UPR activ -4.0, UPR CHOP act 1.2 and A1 inh -0.1.
For CN1CCN(C2=C(NS(=O)(=O)c3cccs3)C(=O)c3ccccc3C2=O)CC1 the results were CHOP inh -37.9, XBP1 UPR activ -1.1, UPR CHOP act 3.7 and A1 inh -0.1.
COC(=O)c1c(NC(=O)COc2ccc(Cl)cc2)sc2c1CC(C)(C)NC2(C)C was read as XBP1 UPR activ 43.0*, UPR CHOP act 11.5 and A1 inh -0.2.
For CC(C)[C@H](NC(=O)OC(C)(C)C)C(=O)N/N=C/c1ccc2nccnc2c1 the results were CHOP inh 9.3, XBP1 UPR activ 4.0, UPR CHOP act 1.2 and A1 inh -0.6.
`Cc1ccc(-c2nc3ncccc3o2)cc1NC(=O)c1cc2ccccc2o1` gave CHOP inh 70.3*, XBP1 UPR activ -6.0, UPR CHOP act -2.8 and A1 inh 0.6.
Screening COc1cccc(-c2ccc(C#N)c(OC(=O)c3c(Cl)cccc3Cl)n2)c1 returned CHOP inh 35.6, XBP1 UPR activ -4.4, UPR CHOP act 0.9 and A1 inh 0.0.
For CCOc1ccc2nc(NCCNC(=O)Nc3ccccc3)c(C#N)cc2c1 the results were CHOP inh 82.7* and A1 inh 0.4.
Screening COc1ccc2nc(/N=C(\N)NC(=O)N3c4ccccc4Sc4ccccc43)nc(C)c2c1 returned CHOP inh 77.3*, XBP1 UPR activ 1.7, UPR CHOP act 2.1 and A1 inh -0.4.
`CN(CCc1ccccn1)S(=O)(=O)c1ccc(F)cc1` gave CHOP inh 8.6, XBP1 UPR activ 0.3, UPR CHOP act -2.2 and A1 inh 0.1.
`CC1Cc2nc(SCC(=O)Nc3nc4ccccc4s3)n(C)c(=O)c2S1` (stereo not drawn) gave CHOP inh 75.4*, XBP1 UPR activ 0.1, UPR CHOP act 1.0 and A1 inh 0.6.
Cc1cc(NS(=O)(=O)c2ccc(NC(=O)C(c3ccccc3)c3ccccc3)cc2)no1 was read as CHOP inh 91.4*, XBP1 UPR activ 1.7, UPR CHOP act 0.1 and A1 inh 0.0.
For COC(=O)/C(=C\c1ccc([N+](=O)[O-])o1)NC(=O)c1ccccc1 the results were CHOP inh -10.4, XBP1 UPR activ -1.9, UPR CHOP act 1.6 and A1 inh 0.1.
Screening Cc1cc(C)c2nc(-c3cccnc3)cc(C(=O)NC(C)c3cnn(C)c3C)c2c1 (stereo not drawn) returned CHOP inh 14.6, XBP1 UPR activ 0.5, UPR CHOP act 1.2 and A1 inh 0.7.
CCc1cccc(NC(=O)CCNS(=O)(=O)c2ccc3[nH]c(=O)oc3c2)c1 was read as XBP1 UPR activ -2.8, UPR CHOP act 0.9 and A1 inh 1.2.
For CC(C)Cn1c([N+](=O)[O-])nc2c1c(=O)[nH]c(=O)n2C the results were CHOP inh -71.7, XBP1 UPR activ 2.9, UPR CHOP act 13.0 and A1 inh 0.0.
`O=C(O)c1cccc2c1C(=O)c1ccc(-c3ccc(OC(F)(F)F)cc3)cc1S2(=O)=O` gave XBP1 UPR activ -0.9, UPR CHOP act 1.1 and A1 inh 1.4.
Oc1cccc(C=NCc2ccccc2)c1O was read as CHOP inh 16.0, XBP1 UPR activ -2.9, UPR CHOP act -1.0 and A1 inh 0.4.
O=c1cc(/C=C/c2ccccc2)oc2ccccc12 was read as CHOP inh 73.6*, XBP1 UPR activ 4.8, UPR CHOP act 4.8 and A1 inh -4.4.
For COc1ccc(/C=N/NC(=O)c2cc(-c3ccccc3OC(C)C)nc3ccccc23)cc1CN1CCOCC1 the results were CHOP inh 23.3, XBP1 UPR activ -2.5, UPR CHOP act 1.9 and A1 inh -0.1.
S=C(NCCC(c1ccccc1)c1ccccc1)Nc1ccccc1Cl was read as CHOP inh -0.7, XBP1 UPR activ -2.4, UPR CHOP act 0.7 and A1 inh 0.1.
For CCOC(=O)C1=C(C)NC(=O)C(C#N)C1c1ccco1 (stereo not drawn) the results were CHOP inh 70.5*, XBP1 UPR activ -1.1, UPR CHOP act -1.1 and A1 inh -0.4.
Screening CC(C)Cc1cc(C(=O)Nc2sc3c(c2C#N)CCCC3)no1 returned CHOP inh 77.4*, XBP1 UPR activ 0.2, UPR CHOP act 2.7 and A1 inh 0.4.
For COc1cc2c(cc1OC)C(c1ccc(-c3ccc(Cl)c(Cl)c3)o1)=NCC2 the results were CHOP inh 80.2*, XBP1 UPR activ 4.7, UPR CHOP act 0.8 and A1 inh -0.8.

Assay outcomes from PubChem.
